# Measured values reported in ChEMBL document CHEMBL5715941, “AZD1152, a selective inhibitor of Aurora B kinase, inhibits human tumor xenograft growth by inducing apoptosis” (Clin Cancer Res, 2007).
# Calls of active or inactive are those of the source. The rule behind the calls is not given here.
# Columns and labels:
# HL-60 = experiment: Antitumor activity against human HL-60 cells xenografted in immunodeficient Swiss athymic mouse assessed as maximum inhibition of tumor volume at 150 mg/kg/day, sc for 48 hrs on days 16 to 18 and measured on day 18 relative to control; assay type: functional; settings: HL-60, 72 h, time 3 day
# In short: (§1)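 Male Swiss athymic nude mice, 8-12 wk; tumor cells (1×10^6-1×10^7, 50:50 Matrigel) implanted s.c. on flank. Randomized (n = 8-11) at 0.2-0.5 cm3. AZD1152 in Tris buffer pH 9, or vehicle (0.3 mol/L Tris), by 48-h s.c. osmotic mini-pump infusion (two 24-h pumps in sequence). Caliper volumes up to 3×/week; growth inhibition from change in control vs treated volume; one-tailed t test.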
# SW-620 [1] = experiment: Antitumor activity against human SW620 cells xenografted in immunodeficient Swiss athymic mouse assessed as maximum inhibition of tumor volume at 25 mg/kg/day, ip for 4 days on days 6 to 9 and measured on day 13 relative to control; assay type: functional; settings: SW-620, 192 h, time 8 day
# In short: (§2)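 Male Swiss nude mice bearing s.c. flank SW620 xenografts (cells in Matrigel), randomized (n = 8-11) at 0.2-0.3 cm3. AZD1152 in Tris buffer pH 9, or vehicle, given as a once-daily i.v. or i.p. bolus. Caliper volumes up to 3×/week; inhibition from change in control vs treated volume; one-tailed t test.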
# SW-620 [2] = experiment: Antitumor activity against human SW620 cells xenografted in Swiss nude mouse assessed as reduction in PhH3 at Ser10 residue at 70 mg/kg/day, sc over 48 hrs by immunohistochemistry analysis; assay type: functional, organism-based
# In short: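 Male nude mice bearing SW620 tumors (n = 4/group) had 48-h s.c. mini-pump infusion of AZD1152 (70 mg/kg/d) or vehicle. Excised tumor sections were stained with H&E, or immunostained for PhH3 Ser10 with rabbit polyclonal antibody, HRP-polymer detection and hematoxylin counterstain.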
# SW-620 [3] = experiment: Antitumor activity against human SW620 cells xenografted in nude athymic rat assessed as proportion of polyploid DNA content in tumor cells at 25 mg/kg/day, iv for 1 to 5 consecutive days by flow cytometry analysis relative to control; assay type: functional; settings: time 1-5 day
# In short: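 Nude rats with SW620 xenografts (0.5-1 cm3) were given vehicle or AZD1152 at 25 mg/kg/d as an i.v. bolus once daily on days 1-4. Subgroups (n = 3) were killed on days 0, 5, 9, 12, 16 and 19. Disaggregated tumors were analyzed by flow cytometry for PhH3 (% of control) and for 4N and >4N DNA (fold over control).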
# SW-620 [4] = experiment: Antitumor activity against human SW620 cells xenografted in Swiss nude mouse assessed as inhibition in PhH3 level at 10 to 150 mg/kg/day, sc measured over 48 hrs by flow cytometry analysis relative to control; assay type: functional; settings: dose 10-150 mg/kg/day
# In short: (§3)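 Male nude mice with palpable s.c. SW620 tumors (n = 4/group) received AZD1152 (0.5-150 mg/kg/d) or vehicle by constant 48-h s.c. mini-pump infusion. Tumors were then excised, fixed and disaggregated. Flow cytometry with propidium iodide gave DNA content (2N, 4N, >4N), and rabbit anti-PhH3 with fluorescein anti-rabbit IgG gave PhH3-positive cells (%).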
# SW-620 [5] = experiment: Antitumor activity against human SW620 cells xenografted in Swiss nude mouse assessed as reduction in proportion of PhH3-positive cells within the G2-M phase at 70 mg/kg/day, sc measured over 48 hrs by flow cytometry analysis; assay type: functional, organism-based; in short: as §3
# SW-620 [6] = experiment: Antitumor activity against human SW620 cells xenografted in immunodeficient Swiss athymic mouse assessed as maximum inhibition of tumor volume at 150 mg/kg/day, sc for 48 hrs on days 7 to 9 and measured on day 23 relative to control; assay type: functional; settings: SW-620, 408 h, time 17 day; in short: as §1
# SW-620 [7] = experiment: Antitumor activity against human SW620 cells xenografted in nude athymic rat assessed as reduction in total cellular content at 25 mg/kg/day, iv for 4 consecutive days and measured on 5 day by H&E staining based immunohistochemistry analysis; assay type: functional, organism-based
# In short: (§4)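 Nude rats bearing SW620 tumors were dosed i.v. with AZD1152 at 25 mg/kg/d or with vehicle on days 1-4. Subgroups (n = 3) were killed at set days. Tumor and bone marrow sections were H&E-stained and examined histologically.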
# SW-620 [8] = experiment: Antitumor activity against human SW620 cells xenografted in immunodeficient Swiss athymic mouse assessed as inhibition of tumor volume at 25 mg/kg/day, iv for 3 days on days 6 to 8 and measured on day 24 relative to control; assay type: functional; settings: SW-620, 456 h, time 19 day; in short: as §2
# SW-620 [9] = experiment: Antitumor activity against human SW620 cells xenografted in nude athymic rat assessed as atrophy in bone marrow at 25 mg/kg/day, iv for 4 consecutive days and measured on 5 day by H&E staining based immunohistochemistry analysis; assay type: functional, organism-based; in short: as §4
# SW-620 [10] = experiment: Antitumor activity against human SW620 cells xenografted in Swiss nude mouse assessed as inhibition in PhH3 level at 0.5 mg/kg/day, sc measured over 48 hrs by flow cytometry analysis relative to control; assay type: functional; in short: as §3
# HCT-116 [11] = experiment: Antitumor activity against human HCT-116 cells xenografted in immunodeficient Swiss athymic mouse assessed as maximum inhibition of tumor volume at 150 mg/kg/day, sc for 48 hrs on days 11 to 13 and measured on day 18 relative to control; assay type: functional; settings: HCT-116, 192 h, time 8 day; in short: as §1
# SW-620 [12] = experiment: Antitumor activity against human SW620 cells xenografted in immunodeficient Swiss athymic mouse assessed as maximum inhibition of tumor volume at 25 mg/kg/day, iv for 3 days on days 6 to 8 and measured on day 13 relative to control; assay type: functional; settings: SW-620, 192 h, time 8 day; in short: as §2
# A549 [13] = experiment: Antitumor activity against human A549 cells xenografted in immunodeficient Swiss athymic mouse assessed as maximum inhibition of tumor volume at 25 mg/kg/day, sc for 48 hrs on days 13 to 15 and measured on day 15 relative to control; assay type: functional; settings: A549, 72 h, time 3 day; in short: as §1
# SW-620 [14] = experiment: Induction of polyploidy in human SW620 cells at 300 nmol/L incubated for 48 hrs by flow cytometry analysis; assay type: functional, cell-based
# In short: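 SW620 cells were grown in L-15 with 10% heat-inactivated FCS at 37°C without CO2. They were exposed to AZD1152-HQPA for 0, 24 or 48 h, fixed in 70% ethanol at −20°C overnight, stained with propidium iodide (10 µg/mL) plus RNase (100 µg/mL), and DNA content was read by flow cytometry.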
# A549 [15] = experiment: Antitumor activity against human A549 cells xenografted in immunodeficient Swiss athymic mouse assessed as inhibition of tumor volume at 150 mg/kg/day, sc for 48 hrs on days 13 to 15 and measured on day 29 relative to control; assay type: functional; settings: A549, 408 h, time 17 day; in short: as §1
# HCT-116 [16] = experiment: Antitumor activity against human HCT-116 cells xenografted in immunodeficient Swiss athymic mouse assessed as inhibition of tumor volume at 150 mg/kg/day, sc for 48 hrs on days 11 to 13 and measured on day 25 relative to control; assay type: functional; settings: HCT-116, 360 h, time 15 day; in short: as §1
# SW-620 [17] = experiment: Antitumor activity against human SW620 cells xenografted in nude athymic rat assessed as high degree of pleomorphism at 25 mg/kg/day, iv for 4 consecutive days and measured on 5 day by H&E staining based immunohistochemistry analysis; assay type: functional, organism-based; in short: as §4
smiles,measurement,setting,value
CCN(CCCOc1ccc2c(Nc3cc(CC(=O)Nc4cccc(F)c4)[nH]n3)ncnc2c1)CCOP(=O)(O)O [BARASERTIB],inhibition in vivo at 150 mg/kg/day,HL-60,> 100%
same,inhibition in vivo at 25 mg/kg/day,SW-620 [1],65%
same,Activity,SW-620 [2],Active
same,Activity,SW-620 [3],67%
same,inhibition (INH),SW-620 [4],77%
same,Activity,SW-620 [5],Active
same,inhibition in vivo at 150 mg/kg/day,SW-620 [6],87%
same,Activity,SW-620 [7],Active
same,inhibition in vivo at 25 mg/kg/day,SW-620 [8],47%
same,Activity,SW-620 [9],Active
same,inhibition in vivo at 0.5 mg/kg/day,SW-620 [10],52%
same,inhibition in vivo at 150 mg/kg/day,HCT-116 [11],93%
same,inhibition in vivo at 25 mg/kg/day,SW-620 [12],91%
same,inhibition in vivo at 25 mg/kg/day,A549 [13],74%
same,Activity,SW-620 [14],Active
same,inhibition in vivo at 150 mg/kg/day,A549 [15],69%
same,inhibition in vivo at 150 mg/kg/day,HCT-116 [16],74%
same,Activity,SW-620 [17],Active
